Results reported in ChEMBL document CHEMBL5705890, “Antitumor activity of an allosteric inhibitor of centromere-associated protein-E” (Proc Natl Acad Sci U S A, 2010).

How the values were obtained:
[1] = biological target: T1, Centromere-associated protein E (Homo sapiens, UniProt Q02224); assay: Inhibition of microtubule-stimulated ATPase activity of C-terminal 6-his-tagged CENP-E (2 to 340 residues)(unknown origin) expressed in Escherichia coli BL21(DE3) in presence of ATP
Method in brief: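 Steady-state ATPase of CENP-E motor domain, residues 2–340 with C-terminal 6-His tag, expressed in E. coli BL21(DE3). Run at 1 nM enzyme, 500 μM ATP and 5 μM paclitaxel-stabilized microtubules in PEM25 (25 mM PIPES-K pH 6.8, 2 mM MgCl2, 1 mM EGTA) plus 10 μM paclitaxel. IC50 taken from concentration-response curves.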

[2] = biological target: T1, Centromere-associated protein E; assay: Inhibition of ATPase activity of C-terminal 6-his-tagged CENP-E (2 to 340 residues)(unknown origin) expressed in Escherichia coli BL21(DE3) in presence of ATP
[3] = biological target: T1, Centromere-associated protein E; assay: Uncompetitive-like binding affinity to C-terminal 6-his-tagged CENP-E (2 to 340 residues)(unknown origin) expressed in Escherichia coli BL21(DE3) assessed as apparent inhibition constant in presence of ATP; details: read-out: Ki(app)
[4] = biological target: T1, Centromere-associated protein E; assay: Uncompetitive binding affinity to microtubule-stimulated ATPase activity of C-terminal 6-his-tagged CENP-E (2 to 340 residues)(unknown origin) expressed in Escherichia coli BL21(DE3) assessed as apparent inhibition constant; details: read-out: Ki(app)
Method in brief: (§1)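 CENP-E motor domain (residues 2–340, C-terminal 6-his, from E. coli BL21(DE3)) run in MT-stimulated ATPase with 500 μM ATP, 5 μM paclitaxel-stabilized MT, 1 nM enzyme in PEM25 buffer, pH 6.8. Apparent Ki taken from the concentration-response curves with explicit correction for enzyme concentration.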

[5] = biological target: T1, Centromere-associated protein E; assay: Binding affinity to wild-type human CENP-E assessed as inhibition constant; method in brief: as §1
Centromere protein E = Centromere protein E (Canis lupus familiaris, UniProt A0A8P0P634); assay: Binding affinity to wild-type dog CENP-E assessed as inhibition constant
[6] = biological target: Centromere-associated protein E (Mus musculus, UniProt Q6RT24); assay: Binding affinity to wild-type mouse CENP-E assessed as inhibition constant
[7] = biological target: Centromere-associated protein E (Homo sapiens, UniProt Q02224, I182L/K184T/T183A); assay: Binding affinity to human CENP-E I182L/T183A/K184T mutant assessed as inhibition constant
[8] = biological target: T1, Centromere-associated protein E; assay: Competitive-like binding affinity to C-terminal 6-his-tagged CENP-E (2 to 340 residues)(unknown origin) expressed in Escherichia coli BL21(DE3) assessed as apparent inhibition constant in presence of ATP; details: read-out: Ki(app)

T1 sequence (Q02224 whole entry, the tested form may be a part): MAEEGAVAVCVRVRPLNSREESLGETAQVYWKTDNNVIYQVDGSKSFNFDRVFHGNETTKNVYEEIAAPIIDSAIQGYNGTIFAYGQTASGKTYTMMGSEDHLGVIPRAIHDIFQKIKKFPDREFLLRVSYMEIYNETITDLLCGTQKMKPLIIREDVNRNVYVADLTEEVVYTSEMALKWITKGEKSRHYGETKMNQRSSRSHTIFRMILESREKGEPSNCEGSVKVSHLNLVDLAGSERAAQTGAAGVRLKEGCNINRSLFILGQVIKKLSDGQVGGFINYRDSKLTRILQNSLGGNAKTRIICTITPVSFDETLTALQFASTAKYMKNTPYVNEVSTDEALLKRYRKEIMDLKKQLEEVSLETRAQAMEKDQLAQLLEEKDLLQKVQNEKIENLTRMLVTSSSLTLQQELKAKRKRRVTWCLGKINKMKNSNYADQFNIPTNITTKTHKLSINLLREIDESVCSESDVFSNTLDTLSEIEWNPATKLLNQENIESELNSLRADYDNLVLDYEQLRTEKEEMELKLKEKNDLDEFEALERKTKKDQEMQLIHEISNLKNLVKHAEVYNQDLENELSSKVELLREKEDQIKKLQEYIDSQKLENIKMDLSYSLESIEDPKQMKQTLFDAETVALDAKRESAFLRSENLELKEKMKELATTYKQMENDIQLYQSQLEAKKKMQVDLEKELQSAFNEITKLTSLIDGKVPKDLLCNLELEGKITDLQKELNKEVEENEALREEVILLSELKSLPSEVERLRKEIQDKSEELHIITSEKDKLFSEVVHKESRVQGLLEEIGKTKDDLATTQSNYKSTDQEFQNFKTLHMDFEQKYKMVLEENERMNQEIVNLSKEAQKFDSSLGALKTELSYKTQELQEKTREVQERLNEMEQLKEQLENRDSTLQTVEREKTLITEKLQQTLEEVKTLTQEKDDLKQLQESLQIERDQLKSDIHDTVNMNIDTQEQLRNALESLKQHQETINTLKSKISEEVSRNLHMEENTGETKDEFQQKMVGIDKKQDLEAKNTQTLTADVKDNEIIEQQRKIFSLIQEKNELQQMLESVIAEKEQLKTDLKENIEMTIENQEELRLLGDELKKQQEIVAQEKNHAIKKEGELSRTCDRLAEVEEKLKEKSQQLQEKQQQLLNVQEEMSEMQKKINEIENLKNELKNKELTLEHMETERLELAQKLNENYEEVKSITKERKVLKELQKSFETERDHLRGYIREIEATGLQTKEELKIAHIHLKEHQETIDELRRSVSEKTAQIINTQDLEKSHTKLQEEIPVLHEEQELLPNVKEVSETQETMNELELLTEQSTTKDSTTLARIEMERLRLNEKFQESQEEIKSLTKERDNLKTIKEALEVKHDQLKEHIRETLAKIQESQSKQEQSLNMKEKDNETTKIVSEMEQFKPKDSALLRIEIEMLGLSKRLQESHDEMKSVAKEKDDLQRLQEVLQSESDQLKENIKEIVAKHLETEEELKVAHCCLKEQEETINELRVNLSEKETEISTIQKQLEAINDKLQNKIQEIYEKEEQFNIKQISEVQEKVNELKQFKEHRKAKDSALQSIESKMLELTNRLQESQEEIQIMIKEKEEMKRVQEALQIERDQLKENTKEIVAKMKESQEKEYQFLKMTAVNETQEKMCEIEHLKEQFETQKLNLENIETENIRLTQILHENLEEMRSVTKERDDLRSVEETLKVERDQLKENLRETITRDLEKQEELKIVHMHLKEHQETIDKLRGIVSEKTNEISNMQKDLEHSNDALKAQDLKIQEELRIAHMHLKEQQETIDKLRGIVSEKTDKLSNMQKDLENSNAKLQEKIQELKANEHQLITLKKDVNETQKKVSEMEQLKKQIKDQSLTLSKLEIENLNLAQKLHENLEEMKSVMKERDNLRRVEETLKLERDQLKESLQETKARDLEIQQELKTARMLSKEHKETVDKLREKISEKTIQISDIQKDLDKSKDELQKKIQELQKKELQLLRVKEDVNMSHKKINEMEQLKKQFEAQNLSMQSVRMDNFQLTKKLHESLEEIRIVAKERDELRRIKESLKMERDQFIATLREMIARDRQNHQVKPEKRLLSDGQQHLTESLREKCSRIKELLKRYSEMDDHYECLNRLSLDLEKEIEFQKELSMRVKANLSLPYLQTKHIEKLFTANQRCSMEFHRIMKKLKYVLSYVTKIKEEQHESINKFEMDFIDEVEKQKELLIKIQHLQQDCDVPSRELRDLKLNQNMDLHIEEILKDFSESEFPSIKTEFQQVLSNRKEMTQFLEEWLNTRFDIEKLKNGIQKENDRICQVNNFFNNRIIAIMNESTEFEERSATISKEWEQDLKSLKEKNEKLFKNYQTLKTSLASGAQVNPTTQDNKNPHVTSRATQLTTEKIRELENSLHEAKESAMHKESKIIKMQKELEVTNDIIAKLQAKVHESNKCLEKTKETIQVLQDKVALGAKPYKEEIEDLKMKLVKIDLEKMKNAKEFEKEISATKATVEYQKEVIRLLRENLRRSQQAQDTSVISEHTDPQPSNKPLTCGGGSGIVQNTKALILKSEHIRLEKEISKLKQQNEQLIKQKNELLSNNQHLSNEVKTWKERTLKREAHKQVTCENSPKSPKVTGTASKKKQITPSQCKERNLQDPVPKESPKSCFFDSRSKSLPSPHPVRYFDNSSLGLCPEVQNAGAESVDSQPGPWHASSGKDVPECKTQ
Sequence of Centromere protein E (A0A8P0P634 whole entry): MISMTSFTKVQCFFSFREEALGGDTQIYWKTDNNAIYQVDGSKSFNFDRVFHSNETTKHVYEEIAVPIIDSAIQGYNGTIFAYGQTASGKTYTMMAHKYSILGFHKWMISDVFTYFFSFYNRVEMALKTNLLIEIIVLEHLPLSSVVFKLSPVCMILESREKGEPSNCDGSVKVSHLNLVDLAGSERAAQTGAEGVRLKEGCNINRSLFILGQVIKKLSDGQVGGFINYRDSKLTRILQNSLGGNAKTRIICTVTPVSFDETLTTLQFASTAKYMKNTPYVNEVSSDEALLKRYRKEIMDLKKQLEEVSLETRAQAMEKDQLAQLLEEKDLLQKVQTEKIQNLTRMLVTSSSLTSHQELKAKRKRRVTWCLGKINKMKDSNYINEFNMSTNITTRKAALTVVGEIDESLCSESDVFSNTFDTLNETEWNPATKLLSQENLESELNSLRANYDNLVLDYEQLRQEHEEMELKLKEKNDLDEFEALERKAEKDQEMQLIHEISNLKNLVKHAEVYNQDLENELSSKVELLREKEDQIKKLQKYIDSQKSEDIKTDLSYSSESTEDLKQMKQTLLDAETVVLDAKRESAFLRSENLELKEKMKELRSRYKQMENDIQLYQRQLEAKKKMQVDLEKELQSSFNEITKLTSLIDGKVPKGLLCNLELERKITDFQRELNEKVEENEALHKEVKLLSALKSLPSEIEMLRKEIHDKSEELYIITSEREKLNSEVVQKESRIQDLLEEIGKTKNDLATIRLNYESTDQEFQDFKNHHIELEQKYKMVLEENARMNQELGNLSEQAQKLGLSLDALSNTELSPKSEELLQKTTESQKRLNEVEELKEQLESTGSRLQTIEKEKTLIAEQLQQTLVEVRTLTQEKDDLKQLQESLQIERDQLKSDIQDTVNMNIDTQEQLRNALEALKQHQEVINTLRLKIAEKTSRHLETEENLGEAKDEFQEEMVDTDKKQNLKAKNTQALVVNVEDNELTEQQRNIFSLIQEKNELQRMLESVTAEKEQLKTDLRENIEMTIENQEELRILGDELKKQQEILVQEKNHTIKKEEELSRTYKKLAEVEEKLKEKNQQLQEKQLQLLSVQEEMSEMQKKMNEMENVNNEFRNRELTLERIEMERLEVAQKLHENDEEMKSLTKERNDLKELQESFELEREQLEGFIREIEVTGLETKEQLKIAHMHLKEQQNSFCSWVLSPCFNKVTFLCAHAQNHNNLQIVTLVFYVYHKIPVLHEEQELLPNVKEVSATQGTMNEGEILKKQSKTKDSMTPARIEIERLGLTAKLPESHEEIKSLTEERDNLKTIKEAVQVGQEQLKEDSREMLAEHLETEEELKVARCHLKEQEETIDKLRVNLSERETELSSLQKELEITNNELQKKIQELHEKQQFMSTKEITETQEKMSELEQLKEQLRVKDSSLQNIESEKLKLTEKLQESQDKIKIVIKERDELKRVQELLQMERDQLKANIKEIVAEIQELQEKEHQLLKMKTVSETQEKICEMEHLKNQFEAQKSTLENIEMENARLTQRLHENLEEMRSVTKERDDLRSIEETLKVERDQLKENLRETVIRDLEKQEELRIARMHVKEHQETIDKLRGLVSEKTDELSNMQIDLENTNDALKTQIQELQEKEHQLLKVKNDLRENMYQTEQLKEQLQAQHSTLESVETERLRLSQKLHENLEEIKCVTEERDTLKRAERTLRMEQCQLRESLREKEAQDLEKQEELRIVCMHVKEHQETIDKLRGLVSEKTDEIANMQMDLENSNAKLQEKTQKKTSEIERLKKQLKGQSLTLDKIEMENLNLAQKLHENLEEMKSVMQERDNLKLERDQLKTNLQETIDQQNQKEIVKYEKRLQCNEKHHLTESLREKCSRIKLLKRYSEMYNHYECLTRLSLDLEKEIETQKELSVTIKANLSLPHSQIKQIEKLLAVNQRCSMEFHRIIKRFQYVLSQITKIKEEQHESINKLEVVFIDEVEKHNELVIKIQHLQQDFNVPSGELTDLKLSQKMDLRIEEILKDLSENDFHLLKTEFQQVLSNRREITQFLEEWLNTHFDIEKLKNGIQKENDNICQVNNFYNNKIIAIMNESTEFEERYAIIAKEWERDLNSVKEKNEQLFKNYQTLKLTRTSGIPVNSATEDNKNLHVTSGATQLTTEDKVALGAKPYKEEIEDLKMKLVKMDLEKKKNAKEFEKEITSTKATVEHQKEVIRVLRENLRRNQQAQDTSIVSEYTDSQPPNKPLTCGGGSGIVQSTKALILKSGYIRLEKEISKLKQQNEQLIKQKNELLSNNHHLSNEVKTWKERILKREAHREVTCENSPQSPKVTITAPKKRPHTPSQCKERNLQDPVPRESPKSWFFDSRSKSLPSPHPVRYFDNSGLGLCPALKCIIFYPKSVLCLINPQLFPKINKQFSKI
Sequence of Centromere-associated protein E (Homo sapiens, UniProt Q02224, I182L/K184T/T183A) (Q02224 whole entry I182L/T183A/K184T, the tested form may be a part): as the sequence (Q02224 whole entry, the tested form may be a part) above, with I182L, T183A, K184T counted along it

SMILES	IC50 [1]	IC50 [2]	Ki [3]	Ki [4]	Ki [5]	Ki (Centromere protein E)	Ki [6]	Ki [7]	Ki [8]
Cc1cccn2cc(-c3ccc(C[C@@H](CCO)NC(=O)c4ccc(OC(C)C)c(C#N)c4)cc3)nc12	3.7 nM	7370 nM	4.2 nM	4.7 nM	–	–	–	–	–
CNC(=O)C(Cc1ccc(C(=O)c2ccccc2)cc1)NC(=O)c1ccc(OC(C)C)c(Cl)c1 (stereo not given)	550 nM	–	–	–	4.2 nM	2.4 nM	89 nM	73 nM	4400 nM
